Test results as given in ChEMBL document CHEMBL1142646, “Tetrahydroisoquinoline 1-carboxamides as growth hormone secretagogues” (Bioorg Med Chem Lett, 2005).

How the values were obtained:
[1] = molecular target: T1, Growth hormone secretagogue receptor type 1 (Homo sapiens, UniProt Q92847); assay: In vitro effective concentration against human growth hormone secretagogues; assay type: functional
How it was run: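 Cell-based FLIPR functional assay in H4 glioma cells in which expression of the endogenous human GHS receptor is enhanced by RAGE-activation. Agonism is read as intracellular calcium mobilization with a calcium-sensitive fluorescent probe, and EC50 is derived from the response.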

[2] = molecular target: T1, Growth hormone secretagogue receptor type 1; assay: Maximum intrinsic activity against human growth hormone secretagogues at a concentration of 10 uM; assay type: functional
Rattus norvegicus [3] = organism: Rattus norvegicus; assay: Number of rats with greater than 100% growth hormone increase over the control group, there are five rats in both control and compound treated groups; assay type: functional
How it was run: (§1)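 Anesthetized rats (treatment stabilizes baseline plasma GH near 60 ng/mL) were given drug or vehicle (10% ethanol, 0.09% saline V/V) IV at 10 mL/kg, five rats per group. Blood was drawn from the abdominal aorta 15 min later for plasma GH. The result is expressed as % increase over the vehicle group, or as rats exceeding a 100% increase.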

[4] = molecular target: T1, Growth hormone secretagogue receptor type 1; assay: In vivo effective concentration against human growth hormone secretagogues; assay type: functional, organism-based, Rattus norvegicus
Rattus norvegicus [5] = assay: Percent of plasma growth hormone increase at an IV dose of 5.23 lmol/kg; assay type: functional; how it was run: as §1
Rattus norvegicus [6] = organism: Rattus norvegicus; assay: Number of rats with greater than 100% GH increase over the controlgroup, there are five rats in both control and compound treated groups.; assay type: functional; how it was run: as §1
[7] = molecular target: T1, Growth hormone secretagogue receptor type 1; assay: In vitro effective concentration against human growth hormone secretagogues

T1 sequence (Q92847 whole entry): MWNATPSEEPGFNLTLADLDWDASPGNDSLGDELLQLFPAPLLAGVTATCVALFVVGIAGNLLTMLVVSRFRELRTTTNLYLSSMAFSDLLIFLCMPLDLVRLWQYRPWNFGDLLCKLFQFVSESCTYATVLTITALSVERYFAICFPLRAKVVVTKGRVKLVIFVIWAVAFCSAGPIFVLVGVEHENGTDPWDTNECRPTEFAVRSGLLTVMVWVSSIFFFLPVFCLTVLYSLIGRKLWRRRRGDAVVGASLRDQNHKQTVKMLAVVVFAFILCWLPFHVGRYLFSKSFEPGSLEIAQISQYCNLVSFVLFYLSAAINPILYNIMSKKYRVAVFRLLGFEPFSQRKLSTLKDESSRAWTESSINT

EC50 [1] [nM] | SMILES | other results
17.8 | CC(C)N(CCNC(=O)C1c2ccc(OCc3ccccc3)cc2CCN1C(=O)c1ccccc1F)C(C)C (configuration not stated) | 
27 | CC(C)N(CCNC(=O)C1c2ccc(OCc3ccccc3)cc2CCN1C(=O)OCc1ccccc1)C(C)C (configuration not stated) | 
7.6 | CC(C)N(CCNC(=O)C1c2ccc(OCc3ccccc3)cc2CCN1C(=O)c1ccccc1)C(C)C (configuration not stated) | 
 | CCOc1ccccc1C(=O)N1CCc2cc(OCc3ccccc3)ccc2C1C(=O)NCCN(C(C)C)C(C)C (configuration not stated) | Activity [2]: 30%
 | CCCCS(=O)(=O)N1CCc2cc(OCc3ccccc3)ccc2C1C(=O)NCCN(C(C)C)C(C)C (configuration not stated) | Activity [2]: 50%
21 | CC(C)N(CCNC(=O)C1c2ccc(OCc3ccccc3)cc2CCN1S(=O)(=O)N(C)C)C(C)C (configuration not stated) | 
13.1 | CC(C)N(CCNC(=O)C1c2ccc(OCc3ccccc3)cc2CCN1C(=O)CCCc1ccccc1)C(C)C (configuration not stated) | 
2.3 | CC(C)N(CCNC(=O)C1c2ccc(Oc3ccc(C(F)(F)F)cc3)cc2CCN1C(=O)OC(C)(C)C)C(C)C (configuration not stated) | 
0.46 | COc1cccc(Oc2ccc3c(c2)CCN(C(=O)OC(C)(C)C)C3C(=O)NCCN(C(C)C)C(C)C)c1 (configuration not stated) | 
0.46 | CC(C)N(CCNC(=O)C1c2ccc(Oc3ccccc3)cc2CCN1C(=O)OC(C)(C)C)C(C)C (single isomer, unassigned; form 2) | Responder (Rattus norvegicus [3]): 5 rats; EC50 [4]: 0.46 nM; Increase (Rattus norvegicus [5]): 1283%
1.5 | COC(=O)C(C)(C)OC(=O)N1CCc2cc(OCc3ccccc3)ccc2C1C(=O)NCCN(C(C)C)C(C)C (configuration not stated) | Responder (Rattus norvegicus [6]): 5 rats; Increase (Rattus norvegicus [5]): 746%; EC50 [7]: 1.5 nM
39 | CC(C)N(CCNC(=O)C1c2ccc(OCc3ccccc3)cc2CCN1C(=O)C(O)c1ccccc1)C(C)C (configuration not stated) | 
 | CC(C)N(CCNC(=O)C1c2ccc(OCc3ccccc3)cc2CCN1S(C)(=O)=O)C(C)C (configuration not stated) | Activity [2]: 47%
219 | CC(C)NCCNC(=O)C1c2ccc(OCc3ccccc3)cc2CCN1C(=O)OC(C)(C)C (configuration not stated) | 
2.1 | COc1ccccc1CC(=O)N1CCc2cc(OCc3ccccc3)ccc2C1C(=O)NCCN(C(C)C)C(C)C (configuration not stated) | 
1.4 | CC(C)N(CCNC(=O)C1c2ccc(Oc3ccc(C=O)cc3)cc2CCN1C(=O)OC(C)(C)C)C(C)C (configuration not stated) | 
190 | CC(C)N(CCNC(=O)C1c2ccc(OCc3ccccc3)cc2CCN1C(=O)N(C)C)C(C)C (configuration not stated) | 
3.4 | CC(C(=O)N1CCc2cc(OCc3ccccc3)ccc2C1C(=O)NCCN(C(C)C)C(C)C)c1ccccc1 (configuration not stated) | 
9 | CC(C)N(CCNC(=O)C1c2ccc(OCc3ccccc3)cc2CCN1C(=O)Cc1ccccc1)C(C)C (configuration not stated) | 
7.3 | CC(C)N(CCNC(=O)C1c2ccc(OCc3ccccc3)cc2CCN1S(=O)(=O)Cc1ccccc1)C(C)C (configuration not stated) | 
 | CC(C)N(CCNC(=O)C1c2ccc(OCc3ccccc3)cc2CCN1C(=O)C(C)(C)C)C(C)C (configuration not stated) | Activity [2]: 50%
9.8 | CC(C)N(CCNC(=O)C1c2ccc(OCc3ccccc3)cc2CCN1C(=O)OC(C)(C)C#N)C(C)C (configuration not stated) | 
14.4 | CC(C)N(CCNC(=O)C1c2ccc(OCc3ccccc3)cc2CCN1C(=O)NC(C)(C)C)C(C)C (configuration not stated) | 
11.7 | CC(C)N(CCNC(=O)C1c2ccc(OCc3ccccc3)cc2CCN1C(=O)OC(C)(C)C)C(C)C (configuration not stated) | 
5.6 | CC(C)N(CCNC(=O)C1c2ccc(OCc3ccccc3)cc2CCN1C(=O)C(CO)c1ccccc1)C(C)C (configuration not stated) | 
6.4 | COc1cccc(CC(=O)N2CCc3cc(OCc4ccccc4)ccc3C2C(=O)NCCN(C(C)C)C(C)C)c1 (configuration not stated) | 
2.4 | CSc1ccc(Oc2ccc3c(c2)CCN(C(=O)OC(C)(C)C)C3C(=O)NCCN(C(C)C)C(C)C)cc1 (configuration not stated) | 
45 | COc1ccc(CC(=O)N2CCc3cc(OCc4ccccc4)ccc3C2C(=O)NCCN(C(C)C)C(C)C)cc1 (configuration not stated) | 

EC50 [1] [nM] | SMILES | other results
0.66 | CC(C)N(CCNC(=O)C1c2ccc(Oc3cccc([N+](=O)[O-])c3)cc2CCN1C(=O)OC(C)(C)C)C(C)C (configuration not stated) | 
0.49 | COc1ccc(Oc2ccc3c(c2)CCN(C(=O)OC(C)(C)C)C3C(=O)NCCN(C(C)C)C(C)C)cc1 (configuration not stated) | Responder (Rattus norvegicus [6]): 4 rats; Increase (Rattus norvegicus [5]): 172%; EC50 [7]: 0.49 nM
12 | CC(=O)Nc1cccc(Oc2ccc3c(c2)CCN(C(=O)OC(C)(C)C)C3C(=O)NCCN(C(C)C)C(C)C)c1 (configuration not stated) | 
3.4 | CCCOC(=O)N1CCc2cc(OCc3ccccc3)ccc2C1C(=O)NCCN(C(C)C)C(C)C (configuration not stated) | 
1.5 | CC(C)N(CCNC(=O)C1c2ccc(Oc3cccc(C(F)(F)F)c3)cc2CCN1C(=O)OC(C)(C)C)C(C)C (configuration not stated) | 
2 | CC(=O)C(C)(C)OC(=O)N1CCc2cc(OCc3ccccc3)ccc2C1C(=O)NCCN(C(C)C)C(C)C (configuration not stated) | Responder (Rattus norvegicus [6]): 5 rats; Increases (Rattus norvegicus [5]): 666%; EC50 [7]: 2 nM
0.85 | CC(C)N(CCNC(=O)C1c2ccc(OCc3ccccc3)cc2CCN1C(=O)OC(C)(C)C(=O)N(C)C)C(C)C (configuration not stated) | 
0.73 | CC(C)N(CCNC(=O)C1c2ccc(Oc3ccc(Cl)cc3)cc2CCN1C(=O)OC(C)(C)C)C(C)C (configuration not stated) | 
4.3 | CC(C)N(CCNC(=O)C1c2ccc(Oc3cccc(F)c3)cc2CCN1C(=O)OC(C)(C)C)C(C)C (configuration not stated) | 
9.2 | CC(=O)C(C(=O)N1CCc2cc(OCc3ccccc3)ccc2C1C(=O)NCCN(C(C)C)C(C)C)c1ccccc1 (configuration not stated) | 
 | CC(C)N(CCNC(=O)C1c2ccc(OCc3ccccc3)cc2CCN1C(=O)Nc1ccccc1)C(C)C (configuration not stated) | Activity [2]: 43%
41 | CC(C)N(C)CCNC(=O)C1c2ccc(OCc3ccccc3)cc2CCN1C(=O)OC(C)(C)C (configuration not stated) | 
20.9 | CC(C)N(CCNC(=O)C1c2ccc(OCc3ccccc3)cc2CCN1C(=O)CC(C)(C)C)C(C)C (configuration not stated) | 
21 | CC(C)N(CCNC(=O)C1c2ccc(OCc3ccccc3)cc2CCN1S(=O)(=O)c1ccccc1)C(C)C (configuration not stated) | 
 | CN(C)CCNC(=O)C1c2ccc(OCc3ccccc3)cc2CCN1C(=O)OC(C)(C)C (configuration not stated) | Activity [2]: 46%
26.7 | CC(C)N(CCNC(=O)C1c2ccc(OCc3ccccc3)cc2CCN1C(=O)CCc1ccccc1)C(C)C (configuration not stated) | 
19.7 | CC(=O)NC(C(=O)N1CCc2cc(OCc3ccccc3)ccc2C1C(=O)NCCN(C(C)C)C(C)C)c1ccccc1 (configuration not stated) | 
7.6 | CC(C)N(CCNC(=O)C1c2ccc(Oc3ccccc3)cc2CCN1C(=O)OC(C)(C)C)C(C)C (single isomer, unassigned; form 1) | 
7.3 | CC(=O)c1ccccc1C(=O)N1CCc2cc(OCc3ccccc3)ccc2C1C(=O)NCCN(C(C)C)C(C)C (configuration not stated) | 
19.6 | CCN(CC)CCNC(=O)C1c2ccc(OCc3ccccc3)cc2CCN1C(=O)OC(C)(C)C (configuration not stated) | 
 | CC(C)(N)CNC(=O)C1c2ccc(OCc3ccccc3)cc2CCN1C(=O)OC(C)(C)C (configuration not stated) | Activity [2]: 47%
257 | CC(=O)N1CCc2cc(OCc3ccccc3)ccc2C1C(=O)NCCN(C(C)C)C(C)C (configuration not stated) | 
43 | CC(C)N(CCNC(=O)C1c2ccc(OCc3ccccc3)cc2CCN1C(=O)Cc1ccccc1F)C(C)C (configuration not stated) | 
0.49 | CC(C)N(CCNC(=O)C1c2ccc(Oc3ccccc3)cc2CCN1C(=O)OC(C)(C)C)C(C)C (stereo in doubt; 12a) | 
 | CC(C)N(CCNC(=O)C1c2ccc(OCc3ccccc3)cc2CCN1C(=O)Oc1ccccc1)C(C)C (configuration not stated) | Activity [2]: < 5%
4.9 | CC(C)N(CCNC(=O)C1c2ccc(OCc3ccccc3)cc2CCN1C(=O)OC1CCCCC1)C(C)C (configuration not stated) | 
257 | CC(C)(CN)CNC(=O)C1c2ccc(OCc3ccccc3)cc2CCN1C(=O)OC(C)(C)C (configuration not stated) | 
